# Experiments:
# Rattus norvegicus [1] = species: Rattus norvegicus; experiment: Effective dose required for the inhibition of adjuvant arthritis in Sprague-Darley rats; assay type: functional
# Summary of the method: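 Adjuvant-induced arthritis in Sprague–Darley rats, with compound dosed daily (mg/kg/day).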
# [2] = target: T1, Prostaglandin G/H synthase 2 (Mus musculus, UniProt Q05769); experiment: Ability to inhibit Prostaglandin G/H synthase 2 by using freshly harvested mouse peritoneal macrophages
# T1 sequence (Q05769 whole entry): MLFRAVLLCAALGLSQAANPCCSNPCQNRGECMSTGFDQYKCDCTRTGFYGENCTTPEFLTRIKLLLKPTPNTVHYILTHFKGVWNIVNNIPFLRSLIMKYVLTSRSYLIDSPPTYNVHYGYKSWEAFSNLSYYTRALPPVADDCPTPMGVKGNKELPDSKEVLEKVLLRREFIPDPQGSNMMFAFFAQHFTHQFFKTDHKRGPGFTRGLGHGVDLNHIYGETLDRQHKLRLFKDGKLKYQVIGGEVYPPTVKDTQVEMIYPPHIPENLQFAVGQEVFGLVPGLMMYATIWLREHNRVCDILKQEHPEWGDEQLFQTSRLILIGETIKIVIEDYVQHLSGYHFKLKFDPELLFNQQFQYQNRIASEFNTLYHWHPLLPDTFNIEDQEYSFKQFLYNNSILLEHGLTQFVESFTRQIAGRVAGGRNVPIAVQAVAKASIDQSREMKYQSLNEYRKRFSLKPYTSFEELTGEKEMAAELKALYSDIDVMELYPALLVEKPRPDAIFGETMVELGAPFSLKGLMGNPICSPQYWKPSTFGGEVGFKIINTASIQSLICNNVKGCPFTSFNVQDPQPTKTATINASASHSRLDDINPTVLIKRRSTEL
# [3] = target: T2, Prostaglandin G/H synthase 1 (Mus musculus, UniProt P22437); experiment: Ability to inhibit Prostaglandin G/H synthase 1 by using freshly harvested mouse peritoneal macrophages
# T2 sequence (P22437 whole entry): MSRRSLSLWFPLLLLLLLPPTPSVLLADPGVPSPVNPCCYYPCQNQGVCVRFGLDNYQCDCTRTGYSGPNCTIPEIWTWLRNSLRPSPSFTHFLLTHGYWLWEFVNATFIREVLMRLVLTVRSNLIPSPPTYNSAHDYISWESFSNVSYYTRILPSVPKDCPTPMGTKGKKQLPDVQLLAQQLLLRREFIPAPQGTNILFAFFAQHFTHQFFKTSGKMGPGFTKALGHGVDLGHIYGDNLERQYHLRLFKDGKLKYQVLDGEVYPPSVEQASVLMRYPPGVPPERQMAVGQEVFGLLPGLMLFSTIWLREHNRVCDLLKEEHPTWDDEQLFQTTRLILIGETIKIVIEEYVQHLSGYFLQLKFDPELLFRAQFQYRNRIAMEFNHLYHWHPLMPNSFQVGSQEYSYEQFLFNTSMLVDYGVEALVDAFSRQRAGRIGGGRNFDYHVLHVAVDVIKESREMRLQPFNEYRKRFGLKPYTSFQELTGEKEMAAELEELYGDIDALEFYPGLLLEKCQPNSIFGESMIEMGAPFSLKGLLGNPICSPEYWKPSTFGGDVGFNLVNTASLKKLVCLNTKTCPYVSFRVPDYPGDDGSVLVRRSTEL
# Rattus norvegicus [4] = experiment: In vivo inhibitory activity against carrageenan induced paw edema in Sprague-Darley rats after oral administration of the compound; assay type: functional
# Summary of the method: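 Sprague–Darley rats were given compound orally at 3 mg/kg body weight. Read-out was percent inhibition of paw edema, using five animals per group.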
IC50 [2],IC50 [3],Structure (SMILES),ED50 (Rattus norvegicus [1]),Inhibition (Rattus norvegicus [4])
79.3 nM,,CC1(C)OC(c2ccc(S(C)(=O)=O)cc2)=C(c2cc(F)cc(F)c2)C1=O,0.03 mg/kg/day,
191 nM,,CS(=O)(=O)c1ccc(C2=C(c3ccccc3)C(=O)OC2)cc1 [ROFECOXIB],,
146 nM,8760 nM,CC1(C)OC(c2ccc(S(C)(=O)=O)cc2)=C(c2ccccc2)C1=O,,

# More lines, now with the values behind:
Structure (SMILES),IC50 [2],IC50 [3],ED50 (Rattus norvegicus [1]),Inhibition (Rattus norvegicus [4])
CC1(C)OC(c2ccc(S(C)(=O)=O)cc2)=C(c2cccc(F)c2)C1=O,,,0.08 mg/kg/day,
CC1(C)OC(c2ccc(S(C)(=O)=O)cc2)=C(c2cccc(C(F)(F)F)c2)C1=O,122 nM,7310 nM,0.06 mg/kg/day,
CC1(C)OC(c2ccc(S(C)(=O)=O)cc2)=C(c2cccc(Cl)c2)C1=O,,,,32%
Cc1ccccc1C1=C(c2ccc(S(C)(=O)=O)cc2)OC(C)(C)C1=O,842 nM,56100 nM,,
Cc1ccc(-c2cc(C(F)(F)F)nn2-c2ccc(S(N)(=O)=O)cc2)cc1 [CELECOXIB],,,0.2 mg/kg/day,31%
